Test results reported in ChEMBL document CHEMBL3877264, “Quinolidene-rhodanine conjugates: Facile synthesis and biological evaluation” (Eur J Med Chem, 2017).
Values after ≈ are worked out from the molar mass of the structure shown.

Legend:
Type in all cases: functional
[1] = Antifungal activity against Fusarium oxysporum NCIM 1332 by standard agar method
How it was run: (§1)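 MICs determined by standard agar method; DMSO as solvent control.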

[2] = system: Staphylococcus aureus; experiment: Growth inhibition of Staphylococcus aureus NCIM 2010 at 30 ug/ml measured after 12 hrs relative to control; conditions: NCIM 2010, 12 h, read-out: GI
How it was run: (§2)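 Bacteria grown in LB at 37 °C and 180 rpm to OD 1. Compounds added to wells, then 0.1% inoculum of 1 OD culture (620 nm). Growth read as OD at 620 nm after 8 h for gram-negative and after 12 h for gram-positive strains.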

[3] = system: Bacillus subtilis; experiment: Growth inhibition of Bacillus subtilis NCIM 2079 at 30 ug/ml measured after 12 hrs relative to control; conditions: NCIM 2079, 12 h, read-out: GI; how it was run: as §2
[4] = system: Staphylococcus aureus; experiment: Growth inhibition of Staphylococcus aureus NCIM 2010 at 10 ug/ml measured after 12 hrs relative to control; conditions: NCIM 2010, 12 h, read-out: GI; how it was run: as §2
[5] = system: Staphylococcus aureus; experiment: Growth inhibition of Staphylococcus aureus NCIM 2010 at 3 ug/ml measured after 12 hrs relative to control; conditions: NCIM 2010, 12 h, read-out: GI; how it was run: as §2
[6] = system: Bacillus subtilis; experiment: Growth inhibition of Bacillus subtilis NCIM 2079 at 10 ug/ml measured after 12 hrs relative to control; conditions: NCIM 2079, 12 h, read-out: GI; how it was run: as §2
[7] = system: Bacillus subtilis; experiment: Growth inhibition of Bacillus subtilis NCIM 2079 at 3 ug/ml measured after 12 hrs relative to control; conditions: NCIM 2079, 12 h, read-out: GI; how it was run: as §2
[8] = system: Escherichia coli; experiment: Growth inhibition of Escherichia coli NCIM 2688 at 30 ug/ml measured after 8 hrs relative to control; conditions: NCIM 2688, 8 h, read-out: GI; how it was run: as §2
[9] = system: Escherichia coli; experiment: Growth inhibition of Escherichia coli NCIM 2688 at 10 ug/ml measured after 8 hrs relative to control; conditions: NCIM 2688, 8 h, read-out: GI; how it was run: as §2
[10] = system: Escherichia coli; experiment: Growth inhibition of Escherichia coli NCIM 2688 at 3 ug/ml measured after 8 hrs relative to control; conditions: NCIM 2688, 8 h, read-out: GI; how it was run: as §2
[11] = system: Pseudomonas fluorescens; experiment: Growth inhibition of Pseudomonas fluorescens NCIM 2036 at 30 ug/ml measured after 8 hrs relative to control; conditions: NCIM 2036, 8 h, read-out: GI; how it was run: as §2
[12] = system: Pseudomonas fluorescens; experiment: Growth inhibition of Pseudomonas fluorescens NCIM 2036 at 10 ug/ml measured after 8 hrs relative to control; conditions: NCIM 2036, 8 h, read-out: GI; how it was run: as §2
[13] = system: Pseudomonas fluorescens; experiment: Growth inhibition of Pseudomonas fluorescens NCIM 2036 at 3 ug/ml measured after 8 hrs relative to control; conditions: NCIM 2036, 8 h, read-out: GI; how it was run: as §2
[14] = system: Escherichia coli; experiment: Antibacterial activity against Escherichia coli NCIM 2688 measured after 8 hrs; conditions: NCIM 2688, 8 h; how it was run: as §2
[15] = system: Pseudomonas fluorescens; experiment: Antibacterial activity against Pseudomonas fluorescens NCIM 2036 measured after 8 hrs; conditions: NCIM 2036, 8 h; how it was run: as §2
[16] = system: Staphylococcus aureus; experiment: Antibacterial activity against of Staphylococcus aureus NCIM 2010 measured after 12 hrs; conditions: NCIM 2010, 12 h; how it was run: as §2
[17] = system: Bacillus subtilis; experiment: Antibacterial activity against Bacillus subtilis NCIM 2079 measured after 12 hrs; conditions: NCIM 2079, 12 h; how it was run: as §2
[18] = system: Mycobacterium tuberculosis; experiment: Growth inhibition of Mycobacterium bovis BCG ATCC 35743 at dormant stage at 30 ug/ml measured after 12 days by nitrate reductase dye based two fold dilution method relative to control; conditions: BCG str. ATCC 35743, 288 h, read-out: GI
How it was run: (§3)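 M. bovis BCG was grown in Dubos medium and assayed in Mycobacterium pheli minimal medium (pH 6.6), with compounds from DMSO stocks. Incubation lasted 8 days for active and 12 days for dormant cultures. Viability was read by nitrate reductase at 540 nm against cell-free blanks, with vehicle set as 100% growth. Primary screen was at 30, 10 and 3 µg/ml, in triplicate, mean ± SD. MIC was taken from dose-response curves.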

[19] = system: Mycobacterium tuberculosis; experiment: Growth inhibition of Mycobacterium bovis BCG ATCC 35743 at dormant stage at 10 ug/ml measured after 12 days by nitrate reductase dye based two fold dilution method relative to control; conditions: BCG str. ATCC 35743, 288 h, read-out: GI; how it was run: as §3
[20] = system: Mycobacterium tuberculosis; experiment: Growth inhibition of Mycobacterium bovis BCG ATCC 35743 at dormant stage at 3 ug/ml measured after 12 days by nitrate reductase dye based two fold dilution method relative to control; conditions: BCG str. ATCC 35743, 288 h, read-out: GI; how it was run: as §3
[21] = system: Mycobacterium tuberculosis; experiment: Growth inhibition of Mycobacterium bovis BCG ATCC 35743 at active stage measured after 8 days by nitrate reductase dye based two fold dilution method; conditions: BCG str. ATCC 35743, 192 h; how it was run: as §3
[22] = system: Mycobacterium tuberculosis; experiment: Growth inhibition of Mycobacterium tuberculosis H37Ra ATCC 25177 at dormant stage measured after 12 days by XTT dye based two fold dilution method; conditions: H37Ra ATCC 25177, 288 h
How it was run: (§4)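 MTB H37Ra was grown in Dubos medium, then exposed in Mycobacterium pheli minimal medium (pH 6.6) to compounds dissolved in DMSO. The assay ended on day 8 (active) or day 12 (dormant). Viable cells were measured by XTT reduction menadione assay at 470 nm, blank-corrected, relative to vehicle control. Triplicates were expressed as mean ± SD. MIC came from dose-response curves.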

[23] = system: Mycobacterium tuberculosis; experiment: Growth inhibition of Mycobacterium bovis BCG ATCC 35743 at dormant stage measured after 12 days by nitrate reductase dye based two fold dilution method; conditions: BCG str. ATCC 35743, 288 h; how it was run: as §3
[24] = system: Mycobacterium tuberculosis; experiment: Growth inhibition of Mycobacterium tuberculosis H37Ra ATCC 25177 at active stage measured after 8 days by XTT dye based two fold dilution method; conditions: H37Ra ATCC 25177, 192 h; how it was run: as §4
[25] = system: Candida albicans; experiment: Antifungal activity against Candida albicans NCIM 3471 by standard agar method; how it was run: as §1
[26] = system: Aspergillus flavus; experiment: Antifungal activity against Aspergillus flavus NCIM 539 by standard agar method; how it was run: as §1
[27] = system: Aspergillus niger; experiment: Antifungal activity against Aspergillus niger NCIM 1196 by standard agar method; how it was run: as §1
[28] = Antifungal activity against Cryptococcus neoformans NCIM 576 by standard agar method; how it was run: as §1

Row | SMILES | MIC [1] [µg/mL] | inhibition of growth at 30 µg/mL [2] [%] | inhibition of growth at 30 µg/mL [3] [%] | inhibition of growth at 10 µg/mL [4] [%] | inhibition of growth at 3 µg/mL [5] [%] | inhibition of growth at 10 µg/mL [6] [%] | inhibition of growth at 3 µg/mL [7] [%] | inhibition of growth at 30 µg/mL [8] [%] | inhibition of growth at 10 µg/mL [9] [%] | inhibition of growth at 3 µg/mL [10] [%] | inhibition of growth at 30 µg/mL [11] [%] | inhibition of growth at 10 µg/mL [12] [%] | inhibition of growth at 3 µg/mL [13] [%] | MIC [14] [µg/mL] | MIC [15] [µg/mL] | MIC [16] [µg/mL] | MIC [17] [µg/mL] | inhibition of growth at 30 µg/mL [18] [%] | inhibition of growth at 10 µg/mL [19] [%] | inhibition of growth at 3 µg/mL [20] [%] | further results
1 | Cc1ccc2cc(/C=C3\SC(=S)N(CC(=O)O)C3=O)c(Cl)nc2c1 | 125 (≈ 330 µM) | -16 | 2.96 | -23.6 | -13.1 | -1.27 | 2.07 | -12.5 | 2.04 | 1.9 | -8.32 | -10.7 | -11.5 | > 30 | > 30 | > 30 | > 30 | 11.4 | 22.4 | 22.7 | IC50 [21]: > 30 µg/mL; IC90 [21]: > 30 µg/mL; IC50 [22]: > 30 µg/mL; IC90 [22]: > 30 µg/mL; IC50 [23]: > 30 µg/mL; IC90 [23]: > 30 µg/mL; IC50 [24]: > 30 µg/mL; IC90 [24]: > 30 µg/mL; MIC [25]: 125 µg/mL (≈ 330 µM); MIC [26]: 100 µg/mL (≈ 264 µM); MIC [27]: 75 µg/mL (≈ 198 µM); MIC [28]: 150 µg/mL (≈ 396 µM)
2 | Cc1ccc2nc(Cl)c(/C=C3\SC(=S)NC3=O)cc2c1 | 100 (≈ 312 µM) | -44 | -16.6 | -30.8 | -49.2 | -3.58 | -8.73 | -7.51 | -6.34 | -7.51 | 18.4 | 17.5 | 23.9 | > 30 | > 30 | > 30 | > 30 | -24.3 | -18.4 | -19.3 | IC50 [21]: > 30 µg/mL; IC90 [21]: > 30 µg/mL; IC50 [22]: > 30 µg/mL; IC90 [22]: > 30 µg/mL; IC50 [23]: > 30 µg/mL; IC90 [23]: > 30 µg/mL; IC50 [24]: > 30 µg/mL; IC90 [24]: > 30 µg/mL; MIC [25]: 175 µg/mL (≈ 545 µM); MIC [26]: 125 µg/mL (≈ 390 µM); MIC [27]: 125 µg/mL (≈ 390 µM); MIC [28]: 150 µg/mL (≈ 468 µM)
3 | CCOc1ccc2nc(Cl)c(/C=C3\SC(=S)N(CCC(=O)O)C3=O)cc2c1 | 125 (≈ 296 µM) | -27.7 | -4.16 | -39.4 | -5.78 | -8.28 | -2.45 | 14.8 | 7.42 | 5.32 | 7.19 | -40.5 | -85 | > 30 | > 30 | > 30 | > 30 | 32.5 | 33 | 21.5 | IC50 [21]: > 30 µg/mL; IC90 [21]: > 30 µg/mL; IC50 [22]: > 30 µg/mL; IC90 [22]: > 30 µg/mL; IC50 [23]: > 30 µg/mL; IC90 [23]: > 30 µg/mL; IC50 [24]: > 30 µg/mL; IC90 [24]: > 30 µg/mL; MIC [25]: 200 µg/mL (≈ 473 µM); MIC [26]: 100 µg/mL (≈ 236 µM); MIC [27]: 175 µg/mL (≈ 414 µM); MIC [28]: 175 µg/mL (≈ 414 µM)
4 | Cc1ccc2cc(/C=C3\SC(=S)NC3=O)c(Cl)nc2c1 | 100 (≈ 312 µM) | 6.45 | -9.15 | -4.88 | -13.7 | -4.08 | -2.83 | 12.9 | 11.3 | 13.8 | 12.2 | 27.1 | -8.82 | > 30 | > 30 | > 30 | > 30 | 11.4 | 15 | 11.4 | IC50 [21]: > 30 µg/mL; IC90 [21]: > 30 µg/mL; IC50 [22]: > 30 µg/mL; IC90 [22]: > 30 µg/mL; IC50 [23]: > 30 µg/mL; IC90 [23]: > 30 µg/mL; IC50 [24]: > 30 µg/mL; IC90 [24]: > 30 µg/mL; MIC [25]: 100 µg/mL (≈ 312 µM); MIC [26]: 50 µg/mL (≈ 156 µM); MIC [27]: 75 µg/mL (≈ 234 µM); MIC [28]: 50 µg/mL (≈ 156 µM)
